Test results reported in PMC10582670 (Clinical and Translational Science, 2023).
Several values for one entry are separate records, joined by “and”; a condition that tells them apart may be missing. Equal entries are not always repeated.

Test system: healthy volunteers
Assay: Safety and tolerability
Format: in vivo, human
Procedure, shortened: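 Healthy volunteers aged 18–55 y, BMI 18–30 kg/m², randomised double-blind 8:2 to once-daily oral drug or placebo for up to 14 days, with follow-up visits on days 21 and 42. Treatment-emergent AEs coded with MedDRA 23.1 and graded with the WHO toxicity scale, alongside ECGs, laboratory tests and vital signs. The safety population was all subjects receiving at least one dose.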

SMILES: O=C(c1nc2n(n1)[C@H](c1ccccc1)C[C@@H]2F)C1CC1 [GDC‐8264]
- No. of TEAEs (MAD 50 mg q.d., n = 5): 10
- No. of deaths (MAD 50 mg q.d., n = 5): 0 no. of subjects (%)
- No. of subjects with at least one Related TEAE (MAD 50 mg q.d., n = 5): 3 (60.0) no. of subjects (%)
- No. of subjects with at least one Serious TEAE (MAD 50 mg q.d., n = 5): 0 no. of subjects (%)
- No. of subjects with at least one TEAE (MAD 50 mg q.d., n = 5): 3 (60.0) no. of subjects (%)
- No. of subjects withdrawn from study due to a TEAE (MAD 50 mg q.d., n = 5): 0 no. of subjects (%)
- TEAE Abdominal pain (MAD 50 mg q.d., n = 5): 0 no. of subjects (%)
- TEAE Back pain (MAD 50 mg q.d., n = 5): 0 no. of subjects (%)
- TEAE Catheter site pain (MAD 50 mg q.d., n = 5): 0 no. of subjects (%)
- TEAE Dermatitis contact (MAD 50 mg q.d., n = 5): 0 no. of subjects (%)
- TEAE Diarrhea (MAD 50 mg q.d., n = 5): 1 (20.0) no. of subjects (%)
- TEAE Dizziness (MAD 50 mg q.d., n = 5): 0 no. of subjects (%)
- TEAE Dyspepsia (MAD 50 mg q.d., n = 5): 1 (20.0) no. of subjects (%)
- TEAE Gastrointestinal sounds abnormal (MAD 50 mg q.d., n = 5): 0 no. of subjects (%)
- TEAE Gingivitis (MAD 50 mg q.d., n = 5): 0 no. of subjects (%)
- TEAE Headache (MAD 50 mg q.d., n = 5): 0 no. of subjects (%)
- TEAE Medical device site dermatitis (MAD 50 mg q.d., n = 5): 0 no. of subjects (%)
- TEAE Myalgia (MAD 50 mg q.d., n = 5): 0 no. of subjects (%)
- TEAE Nausea (MAD 50 mg q.d., n = 5): 0 no. of subjects (%)
- TEAE Presyncope (MAD 50 mg q.d., n = 5): 0 no. of subjects (%)
- TEAE Somnolence (MAD 50 mg q.d., n = 5): 0 no. of subjects (%)
- No. of TEAEs (MAD 100 mg q.d., n = 7): 32
- No. of deaths (MAD 100 mg q.d., n = 7): 0 no. of subjects (%)
- No. of subjects with at least one Related TEAE (MAD 100 mg q.d., n = 7): 5 (71.4) no. of subjects (%)
- No. of subjects with at least one Serious TEAE (MAD 100 mg q.d., n = 7): 0 no. of subjects (%)
- No. of subjects with at least one TEAE (MAD 100 mg q.d., n = 7): 7 (100) no. of subjects (%)
- No. of subjects withdrawn from study due to a TEAE (MAD 100 mg q.d., n = 7): 0 no. of subjects (%)
- TEAE Abdominal pain (MAD 100 mg q.d., n = 7): 2 (28.6) no. of subjects (%)
- TEAE Back pain (MAD 100 mg q.d., n = 7): 0 no. of subjects (%)
- TEAE Catheter site pain (MAD 100 mg q.d., n = 7): 2 (28.6) no. of subjects (%)
- TEAE Dermatitis contact (MAD 100 mg q.d., n = 7): 1 (14.3) no. of subjects (%)
- TEAE Diarrhea (MAD 100 mg q.d., n = 7): 2 (28.6) no. of subjects (%)
- TEAE Dizziness (MAD 100 mg q.d., n = 7): 2 (28.6) no. of subjects (%)
- TEAE Dyspepsia (MAD 100 mg q.d., n = 7): 0 no. of subjects (%)
- TEAE Gastrointestinal sounds abnormal (MAD 100 mg q.d., n = 7): 1 (14.3) no. of subjects (%)
- TEAE Gingivitis (MAD 100 mg q.d., n = 7): 2 (28.6) no. of subjects (%)
- TEAE Headache (MAD 100 mg q.d., n = 7): 2 (28.6) no. of subjects (%)
- TEAE Medical device site dermatitis (MAD 100 mg q.d., n = 7): 0 no. of subjects (%)
- TEAE Myalgia (MAD 100 mg q.d., n = 7): 0 no. of subjects (%)
- TEAE Nausea (MAD 100 mg q.d., n = 7): 1 (14.3) no. of subjects (%)
- TEAE Presyncope (MAD 100 mg q.d., n = 7): 1 (14.3) no. of subjects (%)
- TEAE Somnolence (MAD 100 mg q.d., n = 7): 3 (42.9) no. of subjects (%)
- No. of TEAEs (MAD All GDC-8264, n = 12): 42
- No. of deaths (MAD All GDC-8264, n = 12): 0 no. of subjects (%)
- No. of subjects with at least one Related TEAE (MAD All GDC-8264, n = 12): 8 (66.7) no. of subjects (%)
- No. of subjects with at least one Serious TEAE (MAD All GDC-8264, n = 12): 0 no. of subjects (%)
- No. of subjects with at least one TEAE (MAD All GDC-8264, n = 12): 10 no. of subjects (%) and 10 (83.3) no. of subjects (%)
- No. of subjects withdrawn from study due to a TEAE (MAD All GDC-8264, n = 12): 0 no. of subjects (%)
- TEAE Abdominal pain (MAD All GDC-8264, n = 12): 2 (16.7) no. of subjects (%)
- TEAE Back pain (MAD All GDC-8264, n = 12): 0 no. of subjects (%)
- TEAE Catheter site pain (MAD All GDC-8264, n = 12): 2 (16.7) no. of subjects (%)
- TEAE Dermatitis contact (MAD All GDC-8264, n = 12): 1 (8.3) no. of subjects (%)
- TEAE Diarrhea (MAD All GDC-8264, n = 12): 3 (25.0) no. of subjects (%)
- TEAE Dizziness (MAD All GDC-8264, n = 12): 2 (16.7) no. of subjects (%)
- TEAE Dyspepsia (MAD All GDC-8264, n = 12): 1 (8.3) no. of subjects (%)
- TEAE Gastrointestinal sounds abnormal (MAD All GDC-8264, n = 12): 1 (8.3) no. of subjects (%)
- TEAE Gingivitis (MAD All GDC-8264, n = 12): 2 (16.7) no. of subjects (%)
- TEAE Headache (MAD All GDC-8264, n = 12): 2 (16.7) no. of subjects (%)
- TEAE Medical device site dermatitis (MAD All GDC-8264, n = 12): 0 no. of subjects (%)
- TEAE Myalgia (MAD All GDC-8264, n = 12): 0 no. of subjects (%)
- TEAE Nausea (MAD All GDC-8264, n = 12): 1 (8.3) no. of subjects (%)
- TEAE Presyncope (MAD All GDC-8264, n = 12): 1 (8.3) no. of subjects (%)
- TEAE Somnolence (MAD All GDC-8264, n = 12): 3 (25.0) no. of subjects (%)
- No. of TEAEs (SAD (fasted) 5 mg, n = 6): 6
- No. of deaths (SAD (fasted) 5 mg, n = 6): 0 no. of subjects (%)
- No. of subjects with at least one Related TEAE (SAD (fasted) 5 mg, n = 6): 0 no. of subjects (%)
- No. of subjects with at least one Serious TEAE (SAD (fasted) 5 mg, n = 6): 0 no. of subjects (%)
- No. of subjects with at least one TEAE (SAD (fasted) 5 mg, n = 6): 5 (83.3) no. of subjects (%)
- No. of subjects withdrawn from study due to a TEAE (SAD (fasted) 5 mg, n = 6): 0 no. of subjects (%)
- TEAE Abdominal pain (SAD (fasted) 5 mg, n = 6): 1 (16.7) no. of subjects (%)
- TEAE Back pain (SAD (fasted) 5 mg, n = 6): 0 no. of subjects (%)
- TEAE Catheter site pain (SAD (fasted) 5 mg, n = 6): 1 (16.7) no. of subjects (%)
- TEAE Dermatitis contact (SAD (fasted) 5 mg, n = 6): 1 (16.7) no. of subjects (%)
- TEAE Diarrhea (SAD (fasted) 5 mg, n = 6): 0 no. of subjects (%)
- TEAE Dizziness (SAD (fasted) 5 mg, n = 6): 0 no. of subjects (%)
- TEAE Dyspepsia (SAD (fasted) 5 mg, n = 6): 1 (16.7) no. of subjects (%)
- TEAE Gastrointestinal sounds abnormal (SAD (fasted) 5 mg, n = 6): 0 no. of subjects (%)
- TEAE Gingivitis (SAD (fasted) 5 mg, n = 6): 0 no. of subjects (%)
- TEAE Headache (SAD (fasted) 5 mg, n = 6): 1 (16.7) no. of subjects (%)
- TEAE Medical device site dermatitis (SAD (fasted) 5 mg, n = 6): 0 no. of subjects (%)
- TEAE Myalgia (SAD (fasted) 5 mg, n = 6): 0 no. of subjects (%)
- TEAE Nausea (SAD (fasted) 5 mg, n = 6): 0 no. of subjects (%)
- TEAE Presyncope (SAD (fasted) 5 mg, n = 6): 0 no. of subjects (%)
- TEAE Somnolence (SAD (fasted) 5 mg, n = 6): 0 no. of subjects (%)
- No. of TEAEs (SAD (fasted) 25 mg, n = 6): 6
- No. of deaths (SAD (fasted) 25 mg, n = 6): 0 no. of subjects (%)
- No. of subjects with at least one Related TEAE (SAD (fasted) 25 mg, n = 6): 0 no. of subjects (%)
- No. of subjects with at least one Serious TEAE (SAD (fasted) 25 mg, n = 6): 0 no. of subjects (%)
- No. of subjects with at least one TEAE (SAD (fasted) 25 mg, n = 6): 4 (66.7) no. of subjects (%)
- No. of subjects withdrawn from study due to a TEAE (SAD (fasted) 25 mg, n = 6): 0 no. of subjects (%)
- TEAE Abdominal pain (SAD (fasted) 25 mg, n = 6): 1 (16.7) no. of subjects (%)
- TEAE Back pain (SAD (fasted) 25 mg, n = 6): 0 no. of subjects (%)
- TEAE Catheter site pain (SAD (fasted) 25 mg, n = 6): 0 no. of subjects (%)
- TEAE Dermatitis contact (SAD (fasted) 25 mg, n = 6): 0 no. of subjects (%)
- TEAE Diarrhea (SAD (fasted) 25 mg, n = 6): 0 no. of subjects (%)
- TEAE Dizziness (SAD (fasted) 25 mg, n = 6): 0 no. of subjects (%)
- TEAE Dyspepsia (SAD (fasted) 25 mg, n = 6): 0 no. of subjects (%)
- TEAE Gastrointestinal sounds abnormal (SAD (fasted) 25 mg, n = 6): 0 no. of subjects (%)
- TEAE Gingivitis (SAD (fasted) 25 mg, n = 6): 0 no. of subjects (%)
- TEAE Headache (SAD (fasted) 25 mg, n = 6): 2 (33.3) no. of subjects (%)
- TEAE Medical device site dermatitis (SAD (fasted) 25 mg, n = 6): 0 no. of subjects (%)
- TEAE Myalgia (SAD (fasted) 25 mg, n = 6): 0 no. of subjects (%)
- TEAE Nausea (SAD (fasted) 25 mg, n = 6): 0 no. of subjects (%)
- TEAE Presyncope (SAD (fasted) 25 mg, n = 6): 1 (16.7) no. of subjects (%)
- TEAE Somnolence (SAD (fasted) 25 mg, n = 6): 0 no. of subjects (%)
